test system: A549; experiment: Antiproliferative activity against human A549 cells at 10^-8 mol/L after 72 hrs by MTT assay; format: functional; details: A549, 72 h

Row | Structure (SMILES) | inhibition at 0.01 µM
1 | COc1cc2c3c(c4cc(OC)c(OC)cc4c2cc1OC)[C@@H](O)[C@@H]1CCCN1C3 | 5.2%
2 | COc1cc2c3c(c4cc5c(cc4c2cc1OC)OCO5)CC1CCCN1C3 (racemic) | 15.9%
3 | COc1cc2c3c(c4ccc(O)cc4c2cc1OC)CN1CCC[C@@H]1C3 | 86%
4 | COc1cc2c3c(c4cc5c(cc4c2cc1OC)OCCO5)CC1CCCN1C3 (racemic) | 14%
5 | c1c2c(cc3c1c1c(c4cc5c(cc43)OCO5)CN3CCCC3C1)OCO2 (racemic) | 5.7%
6 | c1c2c(cc3c1c1c(c4cc5c(cc43)OCCO5)CN3CCCC3C1)OCCO2 (racemic) | 8.7%
7 | COc1cc2c3c(c4cc(OC)c(OC)cc4c2cc1OC)CN1CCCC1C3 (racemic) [(+/-)-TYLOPHORINE] | 6%
8 | COc1cc2c3c(c4ccc(O)cc4c2cc1OC)CN1CCC[C@H]1C3 | 21.9%
9 | COc1cc2c3c(c4cc(OC)c(OC)cc4c2cc1OC)[C@H](O)[C@H]1CCCN1C3 | 5%
10 | COc1cc2c3c(c4cc5c(cc4c2cc1OC)OCO5)CN1CCCC1C3 (racemic) | 16.9%
11 | COc1cc2c3c(c4cc5c(cc4c2cc1OC)OCCO5)CN1CCCC1C3 (racemic) | 2.1%

test system: HL-60; experiment: Antiproliferative activity against human HL60 cells after 72 hrs by SRB assay; format: functional; details: Homo sapiens, HL-60, 72 h
How it was run: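 HL60 human promyelocytic leukemia cells were seeded and grown for 24 h, then given compounds and cultured for another 72 h. Read-out was SRB, per the table footnote. GI50 was obtained by the Logit method from three or more independent experiments.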

Row | GI50 | Structure (SMILES)
12 | < 1 nM | COc1cc2c3c(c4ccc(O)cc4c2cc1OC)CN1CCC[C@@H]1C3
13 | 100 nM | COc1cc2c3c(c4ccc(O)cc4c2cc1OC)CN1CCC[C@H]1C3

Row | Structure (SMILES) | GI50
14 | COc1cc2c3c(c4cc(OC)c(OC)cc4c2cc1OC)CN1CCCC1C3 (racemic) [(+/-)-TYLOPHORINE] | 100 nM

test system: A549; experiment: Antiproliferative activity against human A549 cells at 10^-6 mol/L after 72 hrs by MTT assay; format: functional; details: A549, 72 h

Row | Structure (SMILES) | inhibition at 1 µM
15 | COc1cc2c3c(c4cc(OC)c(OC)cc4c2cc1OC)[C@@H](O)[C@@H]1CCCN1C3 | 50%
16 | COc1cc2c3c(c4cc5c(cc4c2cc1OC)OCO5)CC1CCCN1C3 (racemic) | 70.3%
17 | COc1cc2c3c(c4ccc(O)cc4c2cc1OC)CN1CCC[C@@H]1C3 | 94.8%
18 | COc1cc2c3c(c4cc5c(cc4c2cc1OC)OCCO5)CC1CCCN1C3 (racemic) | 87.4%
19 | c1c2c(cc3c1c1c(c4cc5c(cc43)OCO5)CN3CCCC3C1)OCO2 (racemic) | 40.8%
20 | c1c2c(cc3c1c1c(c4cc5c(cc43)OCCO5)CN3CCCC3C1)OCCO2 (racemic) | 38.6%
21 | COc1cc2c3c(c4cc(OC)c(OC)cc4c2cc1OC)CN1CCCC1C3 (racemic) [(+/-)-TYLOPHORINE] | 72.3%
22 | COc1cc2c3c(c4ccc(O)cc4c2cc1OC)CN1CCC[C@H]1C3 | 85.9%
23 | COc1cc2c3c(c4cc(OC)c(OC)cc4c2cc1OC)[C@H](O)[C@H]1CCCN1C3 | 17.9%
24 | COc1cc2c3c(c4cc5c(cc4c2cc1OC)OCO5)CN1CCCC1C3 (racemic) | 80.9%
25 | COc1cc2c3c(c4cc5c(cc4c2cc1OC)OCCO5)CN1CCCC1C3 (racemic) | 85.6%

test system: HL-60; experiment: Antiproliferative activity against human HL60 cells at 10^-6 mol/L after 72 hrs by SRB assay; format: functional; details: HL-60, 72 h

Row | Structure (SMILES) | inhibition at 1 µM
26 | COc1cc2c3c(c4cc(OC)c(OC)cc4c2cc1OC)[C@@H](O)[C@@H]1CCCN1C3 | 49.8%
27 | COc1cc2c3c(c4cc5c(cc4c2cc1OC)OCO5)CC1CCCN1C3 (racemic) | 62.9%
28 | COc1cc2c3c(c4ccc(O)cc4c2cc1OC)CN1CCC[C@@H]1C3 | 89.7%
29 | COc1cc2c3c(c4cc5c(cc4c2cc1OC)OCCO5)CC1CCCN1C3 (racemic) | 83.1%
30 | c1c2c(cc3c1c1c(c4cc5c(cc43)OCO5)CN3CCCC3C1)OCO2 (racemic) | 13.6%
31 | c1c2c(cc3c1c1c(c4cc5c(cc43)OCCO5)CN3CCCC3C1)OCCO2 (racemic) | 11.2%
32 | COc1cc2c3c(c4cc(OC)c(OC)cc4c2cc1OC)CN1CCCC1C3 (racemic) [(+/-)-TYLOPHORINE] | 71.3%
33 | COc1cc2c3c(c4ccc(O)cc4c2cc1OC)CN1CCC[C@H]1C3 | 85.8%
34 | COc1cc2c3c(c4cc(OC)c(OC)cc4c2cc1OC)[C@H](O)[C@H]1CCCN1C3 | 27%
35 | COc1cc2c3c(c4cc5c(cc4c2cc1OC)OCO5)CN1CCCC1C3 (racemic) | 88.4%
36 | COc1cc2c3c(c4cc5c(cc4c2cc1OC)OCCO5)CN1CCCC1C3 (racemic) | 84.4%

test system: HL-60; experiment: Antiproliferative activity against human HL60 cells at 10^-7 mol/L after 72 hrs by SRB assay; format: functional; details: HL-60, 72 h

Row | Structure (SMILES) | inhibition at 0.1 µM
37 | COc1cc2c3c(c4cc(OC)c(OC)cc4c2cc1OC)[C@@H](O)[C@@H]1CCCN1C3 | 8.2%
38 | COc1cc2c3c(c4cc5c(cc4c2cc1OC)OCO5)CC1CCCN1C3 (racemic) | 9.4%
39 | COc1cc2c3c(c4ccc(O)cc4c2cc1OC)CN1CCC[C@@H]1C3 | 87.1%
40 | COc1cc2c3c(c4cc5c(cc4c2cc1OC)OCCO5)CC1CCCN1C3 (racemic) | 37%
41 | c1c2c(cc3c1c1c(c4cc5c(cc43)OCO5)CN3CCCC3C1)OCO2 (racemic) | 8.3%
42 | c1c2c(cc3c1c1c(c4cc5c(cc43)OCCO5)CN3CCCC3C1)OCCO2 (racemic) | 8.2%
43 | COc1cc2c3c(c4cc(OC)c(OC)cc4c2cc1OC)CN1CCCC1C3 (racemic) [(+/-)-TYLOPHORINE] | 40.5%
44 | COc1cc2c3c(c4ccc(O)cc4c2cc1OC)CN1CCC[C@H]1C3 | 76.1%
45 | COc1cc2c3c(c4cc(OC)c(OC)cc4c2cc1OC)[C@H](O)[C@H]1CCCN1C3 | 16.1%
46 | COc1cc2c3c(c4cc5c(cc4c2cc1OC)OCO5)CN1CCCC1C3 (racemic) | 56.4%
47 | COc1cc2c3c(c4cc5c(cc4c2cc1OC)OCCO5)CN1CCCC1C3 (racemic) | 52.2%

test system: A549; experiment: Antiproliferative activity against human A549 cells after 72 hrs by MTT assay; format: functional; details: Homo sapiens, A549, 72 h
How it was run: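 A549 human lung adenocarcinoma epithelial cells were seeded and grown for 24 h, then exposed to compounds for a further 72 h. Proliferation was read by MTT, as assigned in the table footnote. GI50 was calculated by the Logit method from at least three independent experiments.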

Row | GI50 | Structure (SMILES)
48 | < 1 nM | COc1cc2c3c(c4ccc(O)cc4c2cc1OC)CN1CCC[C@@H]1C3
49 | 360 nM | COc1cc2c3c(c4cc5c(cc4c2cc1OC)OCCO5)CC1CCCN1C3 (racemic)
50 | 40 nM | COc1cc2c3c(c4ccc(O)cc4c2cc1OC)CN1CCC[C@H]1C3
51 | 970 nM | COc1cc2c3c(c4cc5c(cc4c2cc1OC)OCCO5)CN1CCCC1C3 (racemic)

Row | Structure (SMILES) | GI50
52 | COc1cc2c3c(c4cc(OC)c(OC)cc4c2cc1OC)CN1CCCC1C3 (racemic) [(+/-)-TYLOPHORINE] | 1300 nM

test system: A549; experiment: Antiproliferative activity against human A549 cells at 10^-7 mol/L after 72 hrs by MTT assay; format: functional; details: A549, 72 h

Row | Structure (SMILES) | inhibition at 0.1 µM
53 | COc1cc2c3c(c4cc(OC)c(OC)cc4c2cc1OC)[C@@H](O)[C@@H]1CCCN1C3 | 8.2%
54 | COc1cc2c3c(c4cc5c(cc4c2cc1OC)OCO5)CC1CCCN1C3 (racemic) | 22.4%
55 | COc1cc2c3c(c4ccc(O)cc4c2cc1OC)CN1CCC[C@@H]1C3 | 92.3%
56 | COc1cc2c3c(c4cc5c(cc4c2cc1OC)OCCO5)CC1CCCN1C3 (racemic) | 58.2%
57 | c1c2c(cc3c1c1c(c4cc5c(cc43)OCO5)CN3CCCC3C1)OCO2 (racemic) | 5.2%
58 | c1c2c(cc3c1c1c(c4cc5c(cc43)OCCO5)CN3CCCC3C1)OCCO2 (racemic) | 6.3%
59 | COc1cc2c3c(c4cc(OC)c(OC)cc4c2cc1OC)CN1CCCC1C3 (racemic) [(+/-)-TYLOPHORINE] | 61.4%
60 | COc1cc2c3c(c4ccc(O)cc4c2cc1OC)CN1CCC[C@H]1C3 | 71.3%
61 | COc1cc2c3c(c4cc(OC)c(OC)cc4c2cc1OC)[C@H](O)[C@H]1CCCN1C3 | 5.6%
62 | COc1cc2c3c(c4cc5c(cc4c2cc1OC)OCO5)CN1CCCC1C3 (racemic) | 51.6%
63 | COc1cc2c3c(c4cc5c(cc4c2cc1OC)OCCO5)CN1CCCC1C3 (racemic) | 78.9%

test system: HL-60; experiment: Antiproliferative activity against human HL60 cells at 10^-8 mol/L after 72 hrs by SRB assay; format: functional; details: HL-60, 72 h

Row | Structure (SMILES) | inhibition at 0.01 µM
64 | COc1cc2c3c(c4cc(OC)c(OC)cc4c2cc1OC)[C@@H](O)[C@@H]1CCCN1C3 | 3.9%
65 | COc1cc2c3c(c4cc5c(cc4c2cc1OC)OCO5)CC1CCCN1C3 (racemic) | 11.7%
66 | COc1cc2c3c(c4ccc(O)cc4c2cc1OC)CN1CCC[C@@H]1C3 | 86.5%
67 | COc1cc2c3c(c4cc5c(cc4c2cc1OC)OCCO5)CC1CCCN1C3 (racemic) | 3.8%
68 | c1c2c(cc3c1c1c(c4cc5c(cc43)OCO5)CN3CCCC3C1)OCO2 (racemic) | 10.4%
69 | c1c2c(cc3c1c1c(c4cc5c(cc43)OCCO5)CN3CCCC3C1)OCCO2 (racemic) | 0%
70 | COc1cc2c3c(c4cc(OC)c(OC)cc4c2cc1OC)CN1CCCC1C3 (racemic) [(+/-)-TYLOPHORINE] | 14.9%
71 | COc1cc2c3c(c4ccc(O)cc4c2cc1OC)CN1CCC[C@H]1C3 | 37.4%
72 | COc1cc2c3c(c4cc(OC)c(OC)cc4c2cc1OC)[C@H](O)[C@H]1CCCN1C3 | 12.1%
73 | COc1cc2c3c(c4cc5c(cc4c2cc1OC)OCO5)CN1CCCC1C3 (racemic) | 14.8%
74 | COc1cc2c3c(c4cc5c(cc4c2cc1OC)OCCO5)CN1CCCC1C3 (racemic) | 16%

From ChEMBL document CHEMBL1955742, “Synthesis and SAR studies of phenanthroindolizidine and phenanthroquinolizidine alkaloids as potent anti-tumor agents” (2012)
